In ChEMBL document CHEMBL1932952, “Synthesis and biochemical analysis of 2,2,3,3,4,4,5,5,6,6,7,7-dodecafluoro-N-hydroxy-octanediamides as inhibitors of human histone deacetylases” (Bioorg Med Chem, 2012):

Assays:
[1] = target: T1, Histone deacetylase-like amidohydrolase (Alcaligenes sp. (strain DSM 11172) (Bordetella sp. (strain FB188)), UniProt Q70I53); assay: Inhibition of Bordetella FB188 HDAH using Boc-L-Lys(acetyl)-MCA as substrate by fluorogenic enzymatic assay
T1 sequence (Q70I53 whole entry): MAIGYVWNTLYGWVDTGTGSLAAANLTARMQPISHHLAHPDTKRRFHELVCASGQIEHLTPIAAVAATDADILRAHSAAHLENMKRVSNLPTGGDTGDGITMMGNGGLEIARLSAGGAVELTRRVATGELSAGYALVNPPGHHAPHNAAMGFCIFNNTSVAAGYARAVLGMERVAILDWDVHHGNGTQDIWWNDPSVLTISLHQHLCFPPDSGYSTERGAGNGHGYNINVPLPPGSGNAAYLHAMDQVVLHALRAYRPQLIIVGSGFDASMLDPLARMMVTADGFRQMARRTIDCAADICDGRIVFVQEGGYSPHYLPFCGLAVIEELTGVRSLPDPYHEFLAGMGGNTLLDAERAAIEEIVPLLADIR

Histone deacetylase 1 = Histone deacetylase 1 (Homo sapiens, UniProt Q13547); assay: Inhibition of recombinant human HDAC1 using Boc-L-Lys(acetyl)-MCA as substrate by fluorogenic enzymatic assay
[2] = target: T2, Protein deacetylase HDAC6 (Homo sapiens, UniProt Q9UBN7); assay: Inhibition of recombinant human HDAC6 using Boc-L-Lys(acetyl)-MCA as substrate by fluorogenic enzymatic assay
T2 sequence (Q9UBN7 whole entry): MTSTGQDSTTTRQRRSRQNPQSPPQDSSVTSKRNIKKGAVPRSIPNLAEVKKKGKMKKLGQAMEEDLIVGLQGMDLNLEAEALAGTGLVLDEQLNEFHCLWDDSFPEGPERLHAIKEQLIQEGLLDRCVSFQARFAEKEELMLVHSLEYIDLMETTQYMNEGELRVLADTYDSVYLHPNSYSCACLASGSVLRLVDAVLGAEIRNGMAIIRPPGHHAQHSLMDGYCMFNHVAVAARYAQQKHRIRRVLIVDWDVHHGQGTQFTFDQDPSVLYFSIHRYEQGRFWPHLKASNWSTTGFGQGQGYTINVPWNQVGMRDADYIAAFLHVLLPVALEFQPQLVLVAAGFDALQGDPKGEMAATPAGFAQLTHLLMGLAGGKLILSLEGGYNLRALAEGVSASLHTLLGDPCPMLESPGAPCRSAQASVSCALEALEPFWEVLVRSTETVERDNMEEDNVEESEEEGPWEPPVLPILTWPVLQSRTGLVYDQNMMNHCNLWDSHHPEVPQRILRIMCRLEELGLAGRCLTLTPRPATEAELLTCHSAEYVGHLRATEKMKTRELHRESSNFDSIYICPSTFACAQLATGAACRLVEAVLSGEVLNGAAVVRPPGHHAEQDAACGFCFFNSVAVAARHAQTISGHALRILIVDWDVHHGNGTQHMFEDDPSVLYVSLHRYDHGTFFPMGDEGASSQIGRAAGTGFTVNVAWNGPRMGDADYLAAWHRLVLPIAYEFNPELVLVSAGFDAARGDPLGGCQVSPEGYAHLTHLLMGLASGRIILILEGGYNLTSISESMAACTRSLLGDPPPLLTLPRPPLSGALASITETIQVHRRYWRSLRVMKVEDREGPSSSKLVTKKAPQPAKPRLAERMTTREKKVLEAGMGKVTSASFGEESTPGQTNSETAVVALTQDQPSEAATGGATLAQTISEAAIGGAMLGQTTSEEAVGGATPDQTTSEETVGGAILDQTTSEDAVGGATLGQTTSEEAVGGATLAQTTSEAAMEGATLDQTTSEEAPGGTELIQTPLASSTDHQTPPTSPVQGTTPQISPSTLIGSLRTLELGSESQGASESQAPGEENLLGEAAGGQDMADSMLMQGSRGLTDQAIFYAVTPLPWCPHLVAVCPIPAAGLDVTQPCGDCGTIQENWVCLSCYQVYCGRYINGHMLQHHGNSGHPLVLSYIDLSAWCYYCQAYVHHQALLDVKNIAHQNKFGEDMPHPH

Histone deacetylase 7 = target: T3, Histone deacetylase 7 (Homo sapiens, UniProt Q8WUI4); assay: Inhibition of recombinant human HDAC7 using Boc-L-Lys(trifluoroacetyl)-MCA as substrate by fluorogenic enzymatic assay
T3 sequence (Q8WUI4 whole entry): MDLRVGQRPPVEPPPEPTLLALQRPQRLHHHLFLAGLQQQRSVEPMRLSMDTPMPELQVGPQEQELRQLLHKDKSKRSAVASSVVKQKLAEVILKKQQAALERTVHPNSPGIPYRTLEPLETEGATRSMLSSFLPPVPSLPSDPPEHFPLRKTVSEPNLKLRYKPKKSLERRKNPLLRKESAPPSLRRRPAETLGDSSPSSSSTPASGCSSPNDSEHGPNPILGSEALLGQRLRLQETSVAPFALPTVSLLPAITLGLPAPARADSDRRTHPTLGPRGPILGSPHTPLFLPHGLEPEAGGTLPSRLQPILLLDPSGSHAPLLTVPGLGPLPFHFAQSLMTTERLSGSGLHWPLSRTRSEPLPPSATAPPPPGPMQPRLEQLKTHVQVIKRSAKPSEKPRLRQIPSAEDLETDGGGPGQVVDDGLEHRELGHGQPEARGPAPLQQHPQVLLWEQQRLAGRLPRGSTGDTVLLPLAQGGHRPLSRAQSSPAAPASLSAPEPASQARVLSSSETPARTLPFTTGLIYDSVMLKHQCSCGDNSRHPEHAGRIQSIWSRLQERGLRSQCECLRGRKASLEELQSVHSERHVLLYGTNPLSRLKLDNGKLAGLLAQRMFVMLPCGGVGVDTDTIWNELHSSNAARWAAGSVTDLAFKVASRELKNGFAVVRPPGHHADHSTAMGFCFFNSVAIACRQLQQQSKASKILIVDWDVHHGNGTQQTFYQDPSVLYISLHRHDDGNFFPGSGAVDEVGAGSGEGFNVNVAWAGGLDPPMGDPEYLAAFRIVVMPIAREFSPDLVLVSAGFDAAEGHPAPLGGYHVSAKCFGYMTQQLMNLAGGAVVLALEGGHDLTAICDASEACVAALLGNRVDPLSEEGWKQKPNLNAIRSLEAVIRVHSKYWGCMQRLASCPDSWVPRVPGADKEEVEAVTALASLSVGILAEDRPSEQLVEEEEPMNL

Histone deacetylase 8 = target: T4, Histone deacetylase 8 (Homo sapiens, UniProt Q9BY41); assay: Inhibition of recombinant human HDAC8 using Boc-L-Lys(trifluoroacetyl)-MCA as substrate by fluorogenic enzymatic assay
T4 sequence (Q9BY41 whole entry): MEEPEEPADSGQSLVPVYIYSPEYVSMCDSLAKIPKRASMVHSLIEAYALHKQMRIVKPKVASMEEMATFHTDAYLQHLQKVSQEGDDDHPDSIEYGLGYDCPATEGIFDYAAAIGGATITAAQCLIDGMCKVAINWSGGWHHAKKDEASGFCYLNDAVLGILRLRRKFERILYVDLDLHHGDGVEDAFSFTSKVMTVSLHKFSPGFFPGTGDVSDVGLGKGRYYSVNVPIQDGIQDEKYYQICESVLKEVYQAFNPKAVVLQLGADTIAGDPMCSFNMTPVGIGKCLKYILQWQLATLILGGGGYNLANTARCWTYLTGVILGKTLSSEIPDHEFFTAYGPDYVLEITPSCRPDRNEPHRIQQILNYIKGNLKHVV

[3] = target: T5, Histone deacetylase 7 (Homo sapiens) (UniProt Q8WUI4); assay: Ratio of SAHA Kd to compound Kd for recombinant human HDAC7
T5 sequence (whole entry): T3 sequence (Q8WUI4 whole entry)

Histone deacetylase [4] = assay: Inhibition of HDAC in human K562 cells using Boc-L-Lys(acetyl)-MCA as substrate by fluorogenic cellular assay; assay type: cell-based
Summary of the method: (§1)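 K562 cells were grown in RPMI with 10% FCS, L-glutamine and gentamycin, then pelleted. Lysis in 50 mM Tris–HCl pH 8.5, 1 M NaCl, 1 mM MgCl₂, Triton X-100 (up to 5× pellet volume), 2 h at 37 °C. The diluted lysate replaces recombinant enzyme in the two-step fluorogenic trypsin-coupled assay with substrate at 20 µM final. Read-out is AMC fluorescence (ex 390, em 460 nm), giving IC50.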

Histone deacetylase [5] = assay: Inhibition of HDAC in human K562 cells using Boc-L-Lys(trifluoroacetyl)-MCA as substrate by fluorogenic cellular assay; assay type: cell-based; summary of the method: as §1
[6] = target: T6, Histone deacetylase 8 (Homo sapiens) (UniProt Q9BY41); assay: Ratio of SAHA Kd to compound Kd for recombinant human HDAC8
T6 sequence (whole entry): T4 sequence (Q9BY41 whole entry)

Sequence of Histone deacetylase 1 (Q13547 whole entry): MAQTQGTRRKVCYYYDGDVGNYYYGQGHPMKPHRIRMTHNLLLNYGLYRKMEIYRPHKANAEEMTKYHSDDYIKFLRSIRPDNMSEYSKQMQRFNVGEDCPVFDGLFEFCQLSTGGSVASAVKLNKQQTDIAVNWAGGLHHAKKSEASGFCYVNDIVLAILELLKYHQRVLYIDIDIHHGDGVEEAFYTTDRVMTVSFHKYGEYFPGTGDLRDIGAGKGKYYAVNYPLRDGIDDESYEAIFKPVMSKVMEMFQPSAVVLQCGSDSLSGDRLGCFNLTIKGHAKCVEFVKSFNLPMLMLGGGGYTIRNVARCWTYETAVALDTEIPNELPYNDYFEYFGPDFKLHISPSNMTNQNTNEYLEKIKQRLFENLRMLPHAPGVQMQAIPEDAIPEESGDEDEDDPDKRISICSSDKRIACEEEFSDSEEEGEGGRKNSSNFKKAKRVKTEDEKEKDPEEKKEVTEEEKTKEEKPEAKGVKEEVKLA

Compound | Kd [1] [µM] | Kd (Histone deacetylase 1) [µM] | Kd [2] [µM] | Kd (Histone deacetylase 7) [µM] | Kd (Histone deacetylase 8) [µM] | Ratio [3] | IC50 (Histone deacetylase [4]) [µM] | IC50 (Histone deacetylase [5]) [µM] | Ratio [6]
O=C(NO)C(F)(F)C(F)(F)C(F)(F)C(F)(F)C(F)(F)C(F)(F)C(=O)Nc1ccccc1 | 0.54 | 29 | 11 | 11 | 17 | 3 | > 50 | 49 | 
O=C(NO)C(F)(F)C(F)(F)C(F)(F)C(F)(F)C(F)(F)C(F)(F)C(=O)Nc1ccc2ccccc2c1 | 0.16 | 12 | 6.8 | 11 | 49 |  | > 50 | 45 | 
O=C(NO)C(F)(F)C(F)(F)C(F)(F)C(F)(F)C(F)(F)C(F)(F)C(=O)Nc1nc(-c2ccccc2)cs1 | 2.2 | 2.6 | 5.4 | 1.4 | 1.5 | 25 | 30 | 14 | 2
O=C(NO)C(F)(F)C(F)(F)C(F)(F)C(F)(F)C(F)(F)C(F)(F)C(=O)Nc1ccc(I)cc1 | 0.39 | 14 | 4.2 | 4.1 | 36 |  | > 50 | > 50 | 
O=C(NO)C(F)(F)C(F)(F)C(F)(F)C(F)(F)C(F)(F)C(F)(F)C(=O)Nc1cccc2cc3ccccc3cc12 | 0.74 | 14 | 5.9 | 13 | 1.4 |  | > 50 | > 50 | 
